Experimental data: ChEMBL document CHEMBL1153856, “Synthesis and spectral characterization of a new class of N-(N-methylpiperazinoacetyl)-2,6-diarylpiperidin-4-ones: antimicrobial, analgesic and antipyretic studies” (2009)

Legend:
Assay type in all cases: functional
Rattus norvegicus [1] = assay: Antipyretic activity against brewer's yeast-induced hyperthermia in Wistar rat assessed as change in rectal temperature at 5 mg/kg, po after 30 mins
In short: (§1)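 Wistar rats of both sexes, 200–250 g, received brewer's yeast in normal saline sc. Rectal temperature was taken with a digital thermometer (precision 0.1 °C). At 18 h, rats whose temperature had risen 0.3–0.5 °C were selected. Test compounds (30 or 60 mg/kg) or indomethacin (5 mg/kg) were given orally in 1% CMC; controls received vehicle only. Temperature was measured at 30, 60, 90, 120 and 150 min, mean ± SEM.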

Rattus norvegicus [2] = assay: Antipyretic activity against brewer's yeast-induced hyperthermia in Wistar rat assessed as change in rectal temperature at 5 mg/kg, po after 60 mins; in short: as §1
Rattus norvegicus [3] = assay: Antipyretic activity against brewer's yeast-induced hyperthermia in Wistar rat assessed as change in rectal temperature at 5 mg/kg, po after 90 mins; in short: as §1
Rattus norvegicus [4] = assay: Antipyretic activity against brewer's yeast-induced hyperthermia in Wistar rat assessed as change in rectal temperature at 5 mg/kg, po after 120 mins; in short: as §1
Rattus norvegicus [5] = assay: Antipyretic activity against brewer's yeast-induced hyperthermia in Wistar rat assessed as change in rectal temperature at 5 mg/kg, po after 150 mins; in short: as §1

COc1ccc2c(c1)c(CC(=O)O)c(C)n2C(=O)c1ccc(Cl)cc1 [INDOMETHACIN]
Activity (Rattus norvegicus [1]): 38.1 °C | Activity (Rattus norvegicus [2]): 37.9 °C | Activity (Rattus norvegicus [3]): 37.8 °C | Activity (Rattus norvegicus [4]): 37.7 °C | Activity (Rattus norvegicus [5]): 37.5 °C
